Measurements as given in ChEMBL document CHEMBL1128573, “Synthesis and in vitro evaluation of 4-substituted N-(1,1-dimethylethyl)-3-oxo-4-androstene-17 beta-carboxamides as 5 alpha-reductase inhibitors and antiandrogens” (J Med Chem, 1995).

Assays:
[1] = In vitro inhibition of 5-alpha-dihydrotestosterone stimulated shionogi cell proliferation; NA is not active; format: functional, Mus musculus
How it was run: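 Shionogi mouse mammary carcinoma clone SEM-107 (passage 23), plated at 17400 cells/mL in MEM with 2% charcoal-treated FCS. Grown 13 days with medium changed every 3–4 days. Methanol-fixed, DNA content measured. IC50 by weighted iterative nonlinear least-squares regression; means ± SEM.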

[2] = target: T1, 3-oxo-5-alpha-steroid 4-dehydrogenase 1 (Homo sapiens, UniProt P18405); test: In vitro inhibition of human tSteroid 5-alpha-reductase type I in transfected 293 cells using [3H]- delta4-Androstenedione as substrate.; format: cell-based, HEK293
T1 sequence (P18405 whole entry): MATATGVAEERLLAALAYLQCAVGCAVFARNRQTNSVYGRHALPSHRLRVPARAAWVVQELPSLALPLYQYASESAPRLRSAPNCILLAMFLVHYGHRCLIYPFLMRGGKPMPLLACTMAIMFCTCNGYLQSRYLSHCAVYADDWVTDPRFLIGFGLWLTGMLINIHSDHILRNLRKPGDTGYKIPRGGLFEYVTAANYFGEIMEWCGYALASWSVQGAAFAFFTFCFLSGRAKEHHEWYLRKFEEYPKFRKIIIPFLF
How it was run: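 Homogenate of 293 cells transfected with human type 1 cDNA was the enzyme source. Compounds in ethanol were diluted in 50 mM Tris-HCl pH 7.5 with 20% glycerol and 1 mM EDTA. Screening was at 1 and 0.1 μM, with 12-point IC50 curves (0.1–1000 nM) for actives. Reactions used [3H]androstenedione and 500 μM NADPH for 60 min at 37 °C, followed by ether extraction, TLC and counting of androstanedione as % of control.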

[3] = target: T2, 3-oxo-5-alpha-steroid 4-dehydrogenase 2 (Homo sapiens, UniProt P31213); test: In vitro inhibition of human Steroid 5-alpha-reductase type 2 in transfected SW-13 cells using [3H]- delta4-Androstenedione as substrate; format: cell-based
T2 sequence (P31213 whole entry): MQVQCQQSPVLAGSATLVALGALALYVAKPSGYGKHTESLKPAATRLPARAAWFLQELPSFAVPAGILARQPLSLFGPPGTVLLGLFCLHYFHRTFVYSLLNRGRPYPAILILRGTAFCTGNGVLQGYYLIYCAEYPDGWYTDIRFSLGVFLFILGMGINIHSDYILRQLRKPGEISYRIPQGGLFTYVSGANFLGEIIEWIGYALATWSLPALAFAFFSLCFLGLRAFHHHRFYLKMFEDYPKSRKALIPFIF
How it was run: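 Homogenate of SW-13 cells transfected with human type II cDNA was the enzyme source. Compounds in ethanol were diluted in 50 mM Tris-HCl pH 7.5 with 20% glycerol and 1 mM EDTA. They were screened at 1 and 0.1 μM; those giving ≥50% inhibition at 1 μM were run at 12 concentrations, 0.1–1000 nM. Reactions used [3H]androstenedione and 500 μM NADPH for 60 min at 37 °C. Steroids were ether-extracted and TLC-separated, and androstanedione radioactivity was expressed as % of control.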

[4] = In vitro inhibition of 5-alpha-dihydrotestosterone stimulated shionogi cell proliferation.; format: functional; settings: Mus musculus
How it was run: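 Androgen-sensitive Shionogi mouse mammary carcinoma clone SEM-107 (passage 23) plated at 17400 cells/mL in MEM with 2% dextran-charcoal-treated FCS. Cells grew 13 days with medium changes every 3–4 days, then were methanol-fixed. DNA content was measured, and IC50 was fitted by weighted iterative nonlinear least squares.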

[5] = target: T1, 3-oxo-5-alpha-steroid 4-dehydrogenase 1; test: In vitro inhibition of human Steroid 5-alpha-reductase type I in transfected 293 cells using [3H]- delta4-Androstenedione as substrate; format: cell-based, HEK293
How it was run: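 Homogenate of 293 cells transfected with human type 1 5α-reductase cDNA was used as enzyme. Compounds were dissolved in ethanol and diluted in 50 mM Tris-HCl pH 7.5 with 20% glycerol and 1 mM EDTA. They were screened at 1 and 0.1 μM; those giving ≥50% inhibition at 1 μM were tested at 12 concentrations from 0.1 to 1000 nM. Incubation used [3H]androstenedione and 500 μM NADPH for 60 min at 37 °C, followed by ether extraction, TLC, and counting of androstanedione as % of control.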

[6] = target: T2, 3-oxo-5-alpha-steroid 4-dehydrogenase 2; test: In vitro inhibition of human Steroid 5-alpha-reductase type 2 in transfected SW-13 cells using [3H]- delta4-Androstenedione as substrate; NA is not active; format: cell-based
How it was run: (§1)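 Homogenate of SW-13 cells transfected with human type II cDNA. Compounds diluted in 50 mM Tris-HCl pH 7.5, 20% glycerol, 1 mM EDTA, first screened at 1 and 0.1 μM. Those reaching 50% inhibition at 1 μM were run at 12 levels, 0.1–1000 nM. Incubated with 5 nM [3H]androstenedione and 500 μM NADPH, 60 min, 37 °C. Ether extraction, TLC, androstanedione radioactivity as % of control.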

[7] = target: T1, 3-oxo-5-alpha-steroid 4-dehydrogenase 1; test: In vitro inhibition of human Steroid 5-alpha-reductase type I in transfected 293 cells using [3H]- delta4-Androstenedione as substrate; NA is not active; format: cell-based; settings: hek293
How it was run: as §1, with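 “of 293” for “of SW-13”, “type 1” for “type II”, “with 1” for “with 5”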

| Compound | IC50 [1] | IC50 [2] [µM] | IC50 [3] [µM] | IC50 [4] [µM] | IC50 [5] [µM] | IC50 [6] | IC50 [7] |
| --- | --- | --- | --- | --- | --- | --- | --- |
| [3H]C1CC2=CC(=O)CC[C@]2(C)[C@H]2CC[C@]3(C)C(=O)CC[C@H]3[C@H]12 (stereo partly specified) | Not Active | 2.7 | 0.0839 | – | – | – | – |
| CC(C)(C)NC(=O)[C@H]1CCC2C3CCC4=C(O)C(=O)CC[C@]4(C)C3CC[C@@]21C (stereo partly specified) | – | > 1 | 0.172 | 0.242 | – | – | – |
| CC(C)(C)NC(=O)[C@H]1CCC2C3CCC4=C(Br)C(=O)CC[C@]4(C)C3CC[C@@]21C (stereo partly specified) | – | 0.981 | 0.387 | 0.184 | – | – | – |
| CC(C)(C)NC(=O)[C@H]1CC[C@H]2[C@@H]3CC[C@H]4NC(=O)C=C[C@]4(C)[C@H]3CC[C@]12C [FINASTERIDE] | Not Active | – | 0.00847 | – | 0.218 | – | – |
| CC(C)(C)NC(=O)[C@H]1CCC2C3CCC4=C(Cl)C(=O)CC[C@]4(C)C3CC[C@@]21C (stereo partly specified) | – | > 1 | 0.192 | 0.17 | – | – | – |
| CC(C)(C)NC(=O)[C@H]1CCC2C3CCC4=C(S)C(=O)CC[C@]4(C)C3CC[C@@]21C (stereo partly specified) | – | 0.709 | 0.437 | 0.279 | – | – | – |
| CC(C)(O)C(=O)Nc1ccc([N+](=O)[O-])c(C(F)(F)F)c1 [HYDROXYFLUTAMIDE] | – | – | – | 0.117 | – | Not Active | Not Active |
